{
  "source": "ChEMBL document CHEMBL1137333",
  "about": "“Synthesis, radiosynthesis, and biological evaluation of carbon-11 labeled 2beta-carbomethoxy-3beta-(3'-((Z)-2-haloethenyl)phenyl)nortropanes: candidate radioligands for in vivo imaging of the serotonin transporter with positron emission tomography” (J Med Chem, 2006)",
  "key": {"[1]": {"tested_on": "Cynomolgus monkey", "assay": "Uptake in anesthetized cynomolgus monkey putamen after 12.5 mins", "assay_type": "ADME, organism-based", "settings": "in vivo", "outline": "(§1)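 Baseline microPET (Concorde P4) scan in anesthetized cynomolgus monkeys after injection of the carbon-11 labeled tracer, with no chase drug. Regional brain time-activity curves were followed over the scan. Tracer radiochemical purity and specific activity were determined by analytical HPLC at the time of injection.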"}, "[2]": {"tested_on": "Cynomolgus monkey", "assay": "Uptake in anesthetized cynomolgus monkey putamen after 9.5 mins", "assay_type": "ADME, organism-based", "settings": "in vivo", "outline": "as §1"}, "[3]": {"tested_on": "Cynomolgus monkey", "assay": "Uptake in anesthetized cynomolgus monkey medulla after 65.0 mins", "assay_type": "ADME, organism-based, Medulla of organ", "settings": "in vivo", "outline": "(§2)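 Baseline microPET scan (P4 scanner) of anesthetized cynomolgus monkeys after injection of the carbon-11 labelled nortropane tracer. Two baseline studies were run per tracer. Radioactivity was followed over time in regional brain time-activity curves.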"}, "[4]": {"tested_on": "Cynomolgus monkey", "assay": "Uptake in anesthetized cynomolgus monkey frontal after 135.0 mins", "assay_type": "ADME, organism-based, Frontal cortex", "settings": "in vivo, 2.25 h", "outline": "as §2"}, "[5]": {"tested_on": "Cynomolgus monkey", "assay": "Uptake in anesthetized cynomolgus monkey cerebellum after 0.5 mins", "assay_type": "ADME, organism-based", "settings": "in vivo", "outline": "(§3)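 Baseline microPET (Concorde P4) regional brain time-activity curves in anesthetized cynomolgus monkey following injection of the [11C]-labelled tracer, with radioactivity followed over the scan.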"}, "[6]": {"tested_on": "Cynomolgus monkey", "assay": "Uptake in anesthetized cynomolgus monkey midbrain after 45.0 mins", "assay_type": "ADME, organism-based", "settings": "in vivo, 0.75 h", "outline": "as §2"}, "[7]": {"tested_on": "Cynomolgus monkey", "assay": "Uptake in anesthetized cynomolgus monkey caudate after 75.0 mins", "assay_type": "ADME, organism-based, Caudate nucleus", "settings": "in vivo, 1.25 h", "outline": "as §3"}, "[8]": {"tested_on": "Cynomolgus monkey", "assay": "Ratio of uptake in frontal to cerebellum of anesthetized cynomolgus monkey after 105 mins", "assay_type": "ADME, organism-based", "settings": "in vivo, 1.75 h", "outline": "(§4)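 Baseline microPET (Concorde P4) in anesthetized cynomolgus monkey after injection of the [11C]-labelled tracer. Regional time-activity curves were taken, and each region's uptake was divided by cerebellum uptake (low-SERT reference) at 65, 85 and 105 min postinjection.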"}, "[9]": {"tested_on": "Cynomolgus monkey", "assay": "Uptake in anesthetized cynomolgus monkey thalamus after 18.5 mins", "assay_type": "ADME, organism-based", "settings": "in vivo", "outline": "as §1"}, "[10]": {"tested_on": "Cynomolgus monkey", "assay": "Uptake in anesthetized cynomolgus monkey frontal after 65.0 mins", "assay_type": "ADME, organism-based, Frontal cortex", "settings": "in vivo", "outline": "as §2"}, "[11]": {"tested_on": "Cynomolgus monkey", "assay": "Uptake in anesthetized cynomolgus monkey putamen after 2.5 mins", "assay_type": "ADME, organism-based", "settings": "in vivo", "outline": "as §1"}, "[12]": {"tested_on": "Cynomolgus monkey", "assay": "Uptake in anesthetized cynomolgus monkey thalamus after 55.0 mins", "assay_type": "ADME, organism-based", "settings": "in vivo", "outline": "as §1"}, "[13]": {"tested_on": "Cynomolgus monkey", "assay": "Uptake in anesthetized cynomolgus monkey frontal after 3.5 mins", "assay_type": "ADME, organism-based, Frontal cortex", "settings": "in vivo", "outline": "as §2"}, "[14]": {"tested_on": "Cynomolgus monkey", "assay": "Uptake in anesthetized cynomolgus monkey thalamus after 3.5 mins", "assay_type": "ADME, organism-based", "settings": "in vivo", "outline": "as §1"}, "[15]": {"tested_on": "Cynomolgus monkey", "assay": "Uptake in anesthetized cynomolgus monkey cerebellum after 125.0 mins", "assay_type": "ADME, organism-based, Macaca mulatta", "settings": "rhesus monkey, in vivo", "outline": "as §3"}, "[16]": {"tested_on": "Cynomolgus monkey", "assay": "Uptake in anesthetized cynomolgus monkey medulla after 3.5 mins", "assay_type": "ADME, organism-based, Medulla of organ", "settings": "in vivo", "outline": "as §2"}, "[17]": {"tested_on": "Cynomolgus monkey", "assay": "Uptake in anesthetized cynomolgus monkey frontal after 22.5 mins", "assay_type": "ADME, organism-based, Frontal cortex", "settings": "in vivo, 0.375 h", "outline": "as §2"}, "[18]": {"tested_on": "Cynomolgus monkey", "assay": "Uptake in anesthetized cynomolgus monkey cerebellum after 95.0 mins", "assay_type": "ADME, organism-based", "settings": "in vivo", "outline": "as §3"}, "[19]": {"tested_on": "Cynomolgus monkey", "assay": "Uptake in anesthetized cynomolgus monkey frontal after 75.0 mins", "assay_type": "ADME, organism-based, Frontal cortex", "settings": "in vivo, 1.25 h", "outline": "as §2"}, "[20]": {"tested_on": "Cynomolgus monkey", "assay": "Ratio of uptake in putamen to cerebellum of anesthetized cynomolgus monkey after 85 mins", "assay_type": "ADME, organism-based", "settings": "in vivo", "outline": "as §4"}, "[21]": {"tested_on": "Cynomolgus monkey", "assay": "Uptake in anesthetized cynomolgus monkey putamen after 125.0 mins", "assay_type": "ADME, organism-based", "settings": "in vivo", "outline": "as §1"}, "[22]": {"tested_on": "Cynomolgus monkey", "assay": "Ratio of uptake in midbrain to cerebellum of anesthetized cynomolgus monkey after 65 mins", "assay_type": "ADME, organism-based", "settings": "in vivo", "outline": "as §4"}, "[23]": {"tested_on": "Cynomolgus monkey", "assay": "Uptake in anesthetized cynomolgus monkey caudate after 125.0 mins", "assay_type": "ADME, organism-based, Caudate nucleus", "settings": "in vivo", "outline": "as §3"}, "[24]": {"tested_on": "Cynomolgus monkey", "assay": "Uptake in anesthetized cynomolgus monkey medulla after 1.5 mins", "assay_type": "ADME, organism-based, Medulla of organ", "settings": "in vivo, 0.025 h", "outline": "as §2"}, "[25]": {"tested_on": "Cynomolgus monkey", "assay": "Uptake in anesthetized cynomolgus monkey thalamus after 125.0 mins", "assay_type": "ADME, organism-based", "settings": "in vivo", "outline": "as §1"}, "[26]": {"tested_on": "Cynomolgus monkey", "assay": "Uptake in anesthetized cynomolgus monkey putamen after 6.5 mins", "assay_type": "ADME, organism-based", "settings": "in vivo", "outline": "as §1"}, "[27]": {"tested_on": "Cynomolgus monkey", "assay": "Uptake in anesthetized cynomolgus monkey thalamus after 45.0 mins", "assay_type": "ADME, organism-based", "settings": "in vivo, 0.75 h", "outline": "as §1"}},
  "data": [
    {"smiles": "[11CH3]OC(=O)[C@@H]1C2CCC(C[C@@H]1c1cccc(/C=C/Br)c1)N2", "note": "(some centres not stated)", "values": [
      {"measurement": "Drug uptake", "setting": "[1]", "value": 5.62},
      {"measurement": "Drug uptake", "setting": "[2]", "value": 5.41},
      {"measurement": "Drug uptake", "setting": "[3]", "value": 7.11},
      {"measurement": "Drug uptake", "setting": "[4]", "value": 3.43},
      {"measurement": "Drug uptake", "setting": "[5]", "value": 0.01},
      {"measurement": "Drug uptake", "setting": "[6]", "value": 7.58},
      {"measurement": "Drug uptake", "setting": "[7]", "value": 6.61},
      {"measurement": "Ratio", "setting": "[8]", "value": 1.2},
      {"measurement": "Drug uptake", "setting": "[9]", "value": 5.21},
      {"measurement": "Drug uptake", "setting": "[10]", "value": 3.8},
      {"measurement": "Drug uptake", "setting": "[11]", "value": 1.01},
      {"measurement": "Drug uptake", "setting": "[12]", "value": 6.4},
      {"measurement": "Drug uptake", "setting": "[13]", "value": 1.07},
      {"measurement": "Drug uptake", "setting": "[14]", "value": 1.54},
      {"measurement": "Drug uptake", "setting": "[15]", "value": 3.74},
      {"measurement": "Drug uptake", "setting": "[16]", "value": 2.5},
      {"measurement": "Drug uptake", "setting": "[17]", "value": 3.47},
      {"measurement": "Drug uptake", "setting": "[18]", "value": 4.09},
      {"measurement": "Drug uptake", "setting": "[19]", "value": 3.78},
      {"measurement": "Ratio", "setting": "[20]", "value": 1.6},
      {"measurement": "Drug uptake", "setting": "[21]", "value": 6.69},
      {"measurement": "Ratio", "setting": "[22]", "value": 1.6},
      {"measurement": "Drug uptake", "setting": "[23]", "value": 5.66},
      {"measurement": "Drug uptake", "setting": "[24]", "value": 0.4},
      {"measurement": "Drug uptake", "setting": "[25]", "value": 6.09},
      {"measurement": "Drug uptake", "setting": "[26]", "value": 4.44},
      {"measurement": "Drug uptake", "setting": "[27]", "value": 6.07}
    ]}
  ]
}
